# Laboratory results from PubChem BioAssay.
# Activity calls are given as the source filed them.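 The calls were made as follows, unless noted: active = compounds giving at least 50% inhibition in the cell-based MKP-3 phosphatase rescue imaging test; inactive = the rest.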
# Legend:
# [1] = inhibitors of TNFa-induced NFkB p65 translocation, primary screen, imaging, HUVEC, MLSMR starter and 10KST1 sets (AID 438;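 active = inhibition above 20% together with a positive visual image hit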;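 also: compound added about 3h40 before a 20 min TNFalpha stimulation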;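 as to inhibition: signal is the nuclear over cytoplasmic p65 intensity ratio per well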); conditions: HUVEC TNFa-induced p65 nuclear translocation; cell count: measured here: nuclei count (cytotoxicity indicator), at 2.08 µM; inhibition: at 2 µM, stronger effect = higher value, 0% TNFa-plus-vehicle, 100% no-TNFa wells
# [2] = inhibitors of E-selectin induction by TNFa, primary screen, imaging, HUVEC, immunofluorescence, MLSMR starter and 10KST1 sets (AID 487;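 active = visually confirmed hit in the image check and inhibition above 20%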;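 as to inhibition: signal is fraction of cell area covered by stained E-selectin grains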;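 as to nuclei count: 100% = median nuclei count of all wells on the same plate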); conditions: HUVEC TNFalpha-induced E-selectin immunofluorescence imaging, at 2 µM; inhibition: stronger effect = higher value; nuclei count: measured here: cell number, toxicity
# [3] = DUSP6 inhibitors restoring Erk phosphorylation by chemical complementation, primary imaging in DUSP6-transfected HeLa (AID 609); conditions: HeLa MKP-3 transfected, phospho-Erk imaging KS statistic, at 10 µM, cells stimulated with TPA for 15 min;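 as to inhibition: phospho-Erk level distribution per well compared with pooled transfected vehicle control wells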
# [4] = biological target: Dual specificity protein phosphatase 6 (Homo sapiens) (UniProt Q16828); assay: as above; conditions: HeLa MKP-3 transfected, phospho-Erk imaging KS statistic; at 10 µM; stronger effect = higher value; cells stimulated with TPA for 15 min
# Dual specificity protein phosphatase 6 (Homo sapiens), sequence (Q16828 whole entry, looked up): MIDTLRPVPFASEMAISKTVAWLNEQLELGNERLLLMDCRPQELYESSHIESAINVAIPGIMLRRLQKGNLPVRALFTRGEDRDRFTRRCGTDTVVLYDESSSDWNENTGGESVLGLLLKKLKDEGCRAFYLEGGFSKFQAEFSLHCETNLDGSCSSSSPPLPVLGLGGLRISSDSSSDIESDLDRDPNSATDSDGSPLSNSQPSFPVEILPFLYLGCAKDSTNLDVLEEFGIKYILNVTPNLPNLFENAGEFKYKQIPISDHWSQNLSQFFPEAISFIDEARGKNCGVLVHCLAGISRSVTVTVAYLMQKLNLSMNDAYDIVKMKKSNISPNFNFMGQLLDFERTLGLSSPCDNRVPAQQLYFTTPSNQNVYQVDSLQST
# [5] = biological target: Voltage-gated potassium channel subunit beta-2 (Rattus norvegicus) (UniProt P62483); assay: KvBeta enzyme negative modulators, primary screen, biochemical, NADPH fluorescence (AID 622;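 active = fluorescence slope higher than the sample average by over 3 SD, cut at about -0.22 in these data, passing the limit was not always enough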;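 also: slope of raw intensity against log time taken from 70 to 1610 s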); conditions: recombinant KvBeta, 4-cyanobenzaldehyde reduction, at 10 µM, stronger effect = higher value
# Voltage-gated potassium channel subunit beta-2 (Rattus norvegicus), sequence (P62483 whole entry, looked up): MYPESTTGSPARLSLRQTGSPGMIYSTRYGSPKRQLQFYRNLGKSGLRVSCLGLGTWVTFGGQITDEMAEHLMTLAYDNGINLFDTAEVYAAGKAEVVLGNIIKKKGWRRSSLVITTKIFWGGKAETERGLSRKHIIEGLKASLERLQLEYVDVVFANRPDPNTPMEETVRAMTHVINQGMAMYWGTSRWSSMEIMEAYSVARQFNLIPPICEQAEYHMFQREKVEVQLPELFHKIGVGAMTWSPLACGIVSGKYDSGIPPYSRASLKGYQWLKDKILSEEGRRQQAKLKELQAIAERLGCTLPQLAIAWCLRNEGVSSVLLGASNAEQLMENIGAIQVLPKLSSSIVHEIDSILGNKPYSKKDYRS
# [6] = biological target: Voltage-gated potassium channel subunit beta-2 (Rattus norvegicus) (UniProt P62483); assay: KvBeta positive modulators, primary screen, biochemical, NADPH fluorescence (AID 623;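 active = NADPH fluorescence slope more negative than the mean of all samples by about 3 SD, 99.7% confidence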;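 also: fluorescence intensity change per second fitted from 20 to 320 s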); conditions: Recombinant KvBeta, NADPH fluorescence decrease slope, 10 min; at 10 µM; stronger effect = lower value
# [7] = biological target: Alpha-2C adrenergic receptor (Homo sapiens) (UniProt P18825); assay: modulators of alpha2C/GIRK thallium flux, primary screen, cell-based, HEK293 alpha2C/GIRK1/2 (AID 624;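 active = fluorescence slope after compound addition differing from the mean of all screened samples at 99.7% confidence, in either direction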;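 also: slope of fluorescence ratio to pre-addition baseline per second over 15 to 24 s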); conditions: thallium flux BTC fluorescence, at 10 µM, actives lie on both sides
# Alpha-2C adrenergic receptor (Homo sapiens), sequence (P18825 whole entry, looked up): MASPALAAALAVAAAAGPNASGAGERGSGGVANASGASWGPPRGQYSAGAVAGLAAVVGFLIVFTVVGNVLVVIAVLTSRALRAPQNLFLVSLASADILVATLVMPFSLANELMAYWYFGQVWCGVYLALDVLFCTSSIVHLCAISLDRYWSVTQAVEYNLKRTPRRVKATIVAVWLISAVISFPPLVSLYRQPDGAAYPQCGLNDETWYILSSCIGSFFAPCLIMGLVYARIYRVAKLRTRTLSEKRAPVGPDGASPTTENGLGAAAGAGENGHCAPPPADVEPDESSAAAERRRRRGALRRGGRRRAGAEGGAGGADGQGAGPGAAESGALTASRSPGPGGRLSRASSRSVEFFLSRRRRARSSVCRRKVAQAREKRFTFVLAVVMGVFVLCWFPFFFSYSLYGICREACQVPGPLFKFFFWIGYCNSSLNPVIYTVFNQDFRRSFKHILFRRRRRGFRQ
# [8] = inhibitors of larval lipid processing in zebrafish, primary screen, whole organism, PED6 fluorescence, gall bladder and intestine (AID 686;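 active = a full or partial loss of lipid-probe fluorescence in the fish gall bladder, intestine or both, judged by eye; inactive = no fluorescence loss, or compound toxic to the fish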;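 also: larvae 5 to 7 days old with five fish per well; signal comes from phospholipase A2 cleavage of quenched PED6 carried via bile; overnight exposure to compound and PED6 before scoring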); conditions: Zebrafish larvae PED6 lipid processing, fluorescence scoring; screened at 20 µM (by protocol)
# Summary of the method: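 Test system – live zebrafish larvae aged 5-7 days, whole organism · Buffer or medium – E3 fish medium · Reagent – quenched phospholipase substrate PED6, 100 nM final, ingested by larvae · Doses – 20 µM single dose · Incubation – overnight compound and PED6 incubation · Technique – visual fluorescence microscopy scoring of gall bladder, gut · Read-out basis – visual per-well fluorescence inhibition score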
# [9] = inhibitors of Chlamydomonas gravitaxis, primary screen, whole organism, Chlamydomonas reinhardtii, WT vs cilia-less mutant, absorbance, 96-well (AID 463189;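 active = inhibition at or above 50% relative to wild type and mutant plate controls; inactive = inhibition below 50%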;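 also: 0% = wild type cc124 cells in DMSO and 100% = ciliumless bld1 mutant cells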); conditions: OD600 absorbance, 2 days, at 10 µM, stronger effect = higher value
# [10] = biological target: Muscarinic acetylcholine receptor M4 (Homo sapiens) (UniProt P08173); assay: compounds altering M4/GIRK thallium flux, either direction, primary screen, M4 allosteric agonist project, cell-based, HEK293 M4/GIRK, BTC-AM (AID 625;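 active = fluorescence slope after compound addition differing from the mean of all tested samples at 99.7% confidence, mostly higher but some lower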;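 also: thallium influx through GIRK channels coupled to M4 in HEK293 cells with BTC-AM dye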); conditions: at 10 µM, actives lie on both sides
# Muscarinic acetylcholine receptor M4 (Homo sapiens), sequence (P08173 whole entry, looked up): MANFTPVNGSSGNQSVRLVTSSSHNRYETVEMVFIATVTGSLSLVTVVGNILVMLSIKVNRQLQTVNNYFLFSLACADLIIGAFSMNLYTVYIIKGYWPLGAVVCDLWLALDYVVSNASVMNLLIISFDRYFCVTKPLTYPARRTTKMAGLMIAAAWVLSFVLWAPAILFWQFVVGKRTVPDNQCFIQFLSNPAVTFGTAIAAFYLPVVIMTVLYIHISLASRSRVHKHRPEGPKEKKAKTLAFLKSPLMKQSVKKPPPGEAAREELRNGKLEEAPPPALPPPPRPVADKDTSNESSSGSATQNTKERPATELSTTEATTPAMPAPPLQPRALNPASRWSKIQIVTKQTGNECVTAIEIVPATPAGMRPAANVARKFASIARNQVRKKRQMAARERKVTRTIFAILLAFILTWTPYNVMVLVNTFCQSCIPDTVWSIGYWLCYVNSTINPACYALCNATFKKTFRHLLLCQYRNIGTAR
# Summary of the method: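 System: HEK293 cells with M4 receptor and GIRK channels | Incubation: Cells overnight at 37 °C, BTC-AM loading 1 h, reads 2 min total | Technique: Kinetic BTC-AM fluorescence sampled at 1 Hz, 10 s pre-addition baseline | Measure: Post-addition slope, 15–24 s, of baseline-normalized fluorescence | Control set: Carbachol positive, DMSO negative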
# [11] = measured here: cell density z-score
# [12] = measured here: nuclear c-Myc green intensity z-score
# [13] = measured here: nuclear pErk red intensity z-score, stronger effect = higher value
SMILES,cell count [1],inhibition [1],inhibition [2],nuclei count [2],"z-score [3, 11]","z-score [3, 12]","z-score [3, 13]",inhibition [4],fluorescence slope [5],NADPH fluorescence slope [6],slope [7],outcome [8],inhibition [9],fluorescence slope [10]
O=C(c1ccccc1F)N1CCC(N2CCCCCC2)CC1,332,-3.1% (inactive),-138% (inactive),95.6%,0.261,-1.02,-0.289,15.1% (inactive),-0.493 (inactive),-1.4e-05 (inactive),0.00789 (inactive),inactive,50.6% (active),–
CCCc1nn(C)c2c1C(c1cccnc1)C(C#N)=C(N)O2 (centres undefined),521,-5.3% (inactive),-50.3% (inactive),183%,0.834,0.991,-0.817,9.61% (inactive),-0.274 (inactive),4.2e-08 (inactive),0.00487 (inactive),inactive,14.7% (inactive),–
O=C(c1ccc(=O)oc1)N1CCN(c2ccc(F)cc2)CC1,328,-4.5% (inactive),-1.9% (inactive),95.2%,-0.519,-0.0445,0.228,17.4% (inactive),-0.364 (inactive),-4.3e-05 (inactive),0.00509 (inactive),inactive,31% (inactive),–
CN1CCN(c2nc(C(N)=O)cc(-c3ccccc3)n2)CC1,400,-6.4% (inactive),14% (inactive),98.8%,1.22,-2.25,0.112,7.83% (inactive),-0.498 (inactive),-3.9e-05 (inactive),0.00569 (inactive),inactive,18.8% (inactive),–
CCOC(=O)c1[nH]c2ccc(OC)cc2c1NC(=O)CN1CCN(c2ccccn2)CC1,551,-8.8% (inactive),-2.8% (inactive),157%,-0.126,0.554,1.04,-14% (inactive),-0.16 (inactive),2.2e-06 (inactive),0.00466 (inactive),inactive,-9.68% (inactive),–
COc1cc(C)nc(N(C)S(=O)(=O)c2ccccc2Cl)n1,587,-9% (inactive),26.6% (inactive),175%,1.16,0.469,-0.133,9.82% (inactive),-0.36 (inactive),3.2e-06 (inactive),0.00436 (inactive),inactive,-1.55% (inactive),–
COc1ccc(-n2ccc(=O)c3c2CCCC3=O)cc1,538,-18% (inactive),-24.2% (inactive),175%,0.411,1.24,0.919,-3.97% (inactive),-0.383 (inactive),-5.1e-05 (inactive),–,inactive,-7.89% (inactive),0.00531 (inactive)
C=CCOc1nc2c(c(=O)n(Cc3ccc(Cl)c(Cl)c3)c(=O)n2C)n1C,654,0.8% (inactive),-39.8% (inactive),140%,1.05,1.15,-1.45,-2.91% (inactive),-0.492 (inactive),-0.000116 (inactive),0.00594 (inactive),inactive,-5.33% (inactive),–
Cc1ccc(-c2nnc(OCCN3CCOCC3)c3ccccc23)cc1,453,0.4% (inactive),-85.1% (inactive),167%,1.01,-0.803,-0.0262,4.37% (inactive),-0.463 (inactive),-2.6e-05 (inactive),–,inactive,30.5% (inactive),0.00559 (inactive)
O=C(c1ccco1)N1CCN(c2ncnc3c2[nH]c2ccccc23)CC1,462,0.3% (inactive),-18.4% (inactive),138%,1.15,0.243,0.509,0.671% (inactive),-0.359 (inactive),-1.6e-05 (inactive),0.00516 (inactive),inactive,-4.22% (inactive),–
CCCCCCn1c(SCCN2CCOCC2)nc2c1c(=O)[nH]c(=O)n2C,534,-16.2% (inactive),-9.8% (inactive),139%,0.497,0.889,0.83,13.4% (inactive),-0.409 (inactive),-4.3e-05 (inactive),–,inactive,27.5% (inactive),0.00545 (inactive)
CCC(NC(=O)Nc1ccc(O)cc1)(C(F)(F)F)C(F)(F)F,709,-9.4% (inactive),18.3% (inactive),156%,-0.865,0.673,0.754,-3.95% (inactive),-0.448 (inactive),-3.4e-05 (inactive),–,inactive,2.89% (inactive),0.00524 (inactive)
CCCCc1c(C)c2ccc(OCC(C)=O)cc2oc1=O,647,-10% (inactive),51.6% (inactive),90.6%,-2.59,0.867,-5.29,47.6% (inactive),-0.472 (inactive),-3.8e-05 (inactive),–,inactive,-0.273% (inactive),0.00708 (inactive)
